GPR7 antagonist = GPR7 receptor antagonists, primary screen, cell-based, fluorescence, single concentration | inhibition, % at 4.4 µM | GPR7-expressing cells, fluorescence antagonist assay | 290,000 tested, 1.1% active | Neuropeptides B/W receptor type 1 (Homo sapiens), P48145; in the data active = inhibition above about 16%, passing the limit was not always enough;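 also: cells stimulated with the agonist NPW; 0% = agonist with vehicle and 100% = vehicle without agonist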
Target sequence (P48145 whole entry, looked up): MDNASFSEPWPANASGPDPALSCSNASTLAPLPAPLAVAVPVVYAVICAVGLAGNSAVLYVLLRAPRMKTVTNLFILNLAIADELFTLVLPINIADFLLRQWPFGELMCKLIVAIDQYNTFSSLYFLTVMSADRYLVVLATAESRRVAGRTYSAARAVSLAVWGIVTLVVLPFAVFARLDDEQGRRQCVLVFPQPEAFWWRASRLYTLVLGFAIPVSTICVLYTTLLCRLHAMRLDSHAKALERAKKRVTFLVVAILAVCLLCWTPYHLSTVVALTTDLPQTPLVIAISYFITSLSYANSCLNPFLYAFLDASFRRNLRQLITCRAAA
OX1R antag-1 = OX1R (HCRTR1) antagonists, primary screen, fluorescence, CHO/OX1R cells, Fluo-8 calcium, orexin A | inhibition, % at 5 µM | AID 434989, 2010 | 330,000 tested, 0.43% active | Fluo-8 calcium fluorescence | Orexin/Hypocretin receptor type 1 (Homo sapiens), O43613;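 active = inhibition above its plate's threshold, mean inhibition of all tested compounds on the plate plus 3 SD, cut at about 37% in these data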;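 also: 0% = orexin A challenge wells and 100% = SB-334867-A antagonist wells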
OX1R antag-2 = antagonists of human orexin 1 receptor (OX1R); OX1R-expressing cells, FRET antagonist read-out; AID 485270, 2010; inhibition, % at 6.6 µM; 330,000 tested, 1.8% active; Orexin/Hypocretin receptor type 1 (Homo sapiens), O43613; in the data active = inhibition mostly above about 38%, no sharp cut-off; inactive = mostly below about 40%;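 also: 0% = agonist challenge alone and 100% = reference antagonist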
CHO parental Ca = ATP-evoked calcium signal inhibitors, parental CHO, primary screen, counter-screen for OX1R antagonist project, cell-based, fluorescence, Fluo-8 calcium dye | parental CHO-K1, ATP-induced calcium, Fluo-8 fluorescence | inhibition, % at 5.6 µM | 330,000 tested, 0.63% active;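 active = inhibition above that plate's mean sample inhibition plus 3 SD, cut at about 26% in these data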;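 also: 0% = ATP-challenged DMSO wells and 100% = DMSO wells without ATP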
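Test system: untransfected parental CHO cell line. Compound: one dose, 5.6 µM nominal. Detection: intracellular calcium via Fluo-8 no-wash fluorescent dye. Measure: % inhibition. Benchmarks: ATP-challenged DMSO wells low, unchallenged DMSO wells high.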
MPTP inh = mitochondrial permeability transition pore inhibitors, primary screen, biochemical, isolated mouse mitochondria, absorbance | Ca2+ swelling absorbance, 30 min | inhibition, % at 10 µM | 360,000 tested, 1.4% active | AID 602449, 2012;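 active = inhibition of 50% or more, scaled per plate between neutral and stimulator controls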;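 also: 0% = DMSO wells given calcium and 100% = 1 mM EGTA wells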
OX1R HTRF confirm = OX1R (HCRTR1) antagonists, confirmation, cell-based, HTRF. shares compounds with OX1R antag-2. OX1R-expressing cells, HTRF antagonist assay. inhibition, % at 6.6 µM. 1,800 tested, 49% active; in the data active = inhibition above about 55%;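 also: CHO cells expressing OX1R stimulated with orexin A at about EC80; 0% = agonist challenge alone and 100% = reference antagonist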
CHO-K1 HTRF cnt = signal inhibition in parental CHO-K1 cells, counter-screen for OX1R antagonist project, cell-based, HTRF | shares compounds with OX1R antag-2 | HTRF counterscreen | inhibition, % at 6.6 µM | 1,800 tested, 48% active | AID 493232, 2011; in the data active = inhibition above about 17%;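 also: 0% = agonist challenge with vehicle and 100% = vehicle alone without agonist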
Numbers without * were called inactive; / = not tested or not shown. Only some compounds are listed: those with a hit (about 3.8% of all), similar ones and a draw of the others.

SMILES	GPR7 antagonist	OX1R antag-1	OX1R antag-2	CHO parental Ca	MPTP inh	OX1R HTRF confirm	CHO-K1 HTRF cnt
Cc1csc(=O)n1CCC(=O)OCc1nnc(-c2ccccc2)o1	/	-17	5	-15	-2	/	/
O=C(CN1C2=NCCCN2c2ccccc21)c1ccc([N+](=O)[O-])cc1	-4	-15	87*	-16	0	58*	62*
CCN(CC)c1nc2cc(OC)ccc2cc1C#N	-13	-23	11	-8	0	/	/
CCN(CC(=O)Nc1ccccc1C(F)(F)F)C(=O)Cc1ccc2c(c1)CCC2	/	9	15	-8	0	/	/
CN(C(=O)COC(=O)/C=C/c1cccc([N+](=O)[O-])c1)C1CCS(=O)(=O)C1 (configuration not stated)	-11	-18	90*	-11	-1	41	43*
COC(=O)c1c(=O)n(O)c2ccc(OC)cc2[n+]1[O-]	-6	-12	88*	-11	-3	33	47*
COc1cc2c(cc1NC(=O)CCCCCN1C(=O)CCC1=O)oc1ccccc12	-3	26	80*	-27	-5	84*	14
CN(C)CCC1CCN(c2cc(C#N)c(C#N)cc2[N+](=O)[O-])CC1	-11	-11	118*	-16	0	53	54*
CN(C)C(=O)c1ccc2c(c1[N+](=O)[O-])C(=O)c1ccccc1C2=O	-7	-9	93*	-6	1	58*	55*
COc1ccccc1C(=O)Nc1nnc(S(=O)(=O)N2CCC(C)CC2)s1	17	-6	2	-23	14	/	/
Cc1c(/C=C/C(=O)c2cccs2)cnn1C	-15	10	103*	-15	0	62*	15
O=C(Nc1cccnc1)c1cc2c(s1)-c1ccccc1OC2	15	31	15	37	2	/	/
COC(=O)c1cc(C(=O)OCC(=O)NC2CCS(=O)(=O)C2)cc([N+](=O)[O-])c1 (configuration not stated)	-1	-14	84*	-12	-1	43	47*
Cc1ccc[n+](-c2nc3ccccc3nc2C(=C=[N-])C#N)c1	-9	5	96*	4	-1	36	41*
COc1cccc2cc(-c3cn4ccc(C)cc4n3)c(=O)oc12	-11	-13	86*	-3	0	91*	9
Cc1ccc2cc(CCNC(=O)CCCc3ccccc3)c(=O)[nH]c2c1C	-13	-24	5	-19	-1	/	/
O=c1c2cc([N+](=O)[O-])cc([N+](=O)[O-])c2[nH]n1-c1ccccc1	-6	-11	6	-2	7	/	/
COc1ccc([C@@H]2CC=C(C(=O)O)[C@H](c3cccc(Cl)c3)N2S(=O)(=O)c2ccc(C)cc2)cc1OC	/	13	77*	-8	17	84*	-1
N=C1c2ccccc2CN1c1ccc(N2CCOCC2)c(S(=O)(=O)Nc2ccc(Cl)cc2)c1	15	7	9	9	/	/	/
OCCCN=c1cc(-c2ccccc2)oc2ccc(Cl)cc12	-5	-24	96*	-18	-2	36	61*
Cc1cc(C)c(C#N)c(SCc2nnc(-c3ccccc3)o2)n1	0	23	81*	-11	2	43	2
CCOC(=O)[C@@H]1[C@H]2COc3ccccc3[C@H]2N2C(=O)N(c3cccc(Cl)c3)C(=O)[C@@]12C	3	-19	17	-18	0	/	/
COC(=O)c1cc(C(=O)OCC(=O)N(C)C2CCS(=O)(=O)C2)cc([N+](=O)[O-])c1 (configuration not stated)	-9	-8	120*	-12	2	88*	70*
N#Cc1nc(COc2ccccc2)oc1N1CCCC1	1	-16	31	-11	0	/	/
O=C(Cc1ccccc1)NCC(=O)OCC(=O)c1ccc([N+](=O)[O-])cc1	8	0	86*	2	0	53	42*

From PubChem BioAssay
